# Test results: ChEMBL document CHEMBL3108700, “Designing anti-inflammatory drugs from parasitic worms: a synthetic small molecule analogue of the Acanthocheilonema viteae product ES-62 prevents development of collagen-induced arthritis” (J Med Chem, 2013)
# The source made the active and inactive calls.
# Key:
# [1] = target: T1, Toll-like receptor 9 (Mus musculus) (UniProt Q9EQU3); assay: Inhibition of TLR9-mediated NFkappaB p65 activation in CpG-stimulated BALB/c mouse BMDM at 5 ug/ml preincubated for 18 hrs followed by CpG challenge measured after 1 hr by TransAM ELISA
# T1 sequence (whole entry): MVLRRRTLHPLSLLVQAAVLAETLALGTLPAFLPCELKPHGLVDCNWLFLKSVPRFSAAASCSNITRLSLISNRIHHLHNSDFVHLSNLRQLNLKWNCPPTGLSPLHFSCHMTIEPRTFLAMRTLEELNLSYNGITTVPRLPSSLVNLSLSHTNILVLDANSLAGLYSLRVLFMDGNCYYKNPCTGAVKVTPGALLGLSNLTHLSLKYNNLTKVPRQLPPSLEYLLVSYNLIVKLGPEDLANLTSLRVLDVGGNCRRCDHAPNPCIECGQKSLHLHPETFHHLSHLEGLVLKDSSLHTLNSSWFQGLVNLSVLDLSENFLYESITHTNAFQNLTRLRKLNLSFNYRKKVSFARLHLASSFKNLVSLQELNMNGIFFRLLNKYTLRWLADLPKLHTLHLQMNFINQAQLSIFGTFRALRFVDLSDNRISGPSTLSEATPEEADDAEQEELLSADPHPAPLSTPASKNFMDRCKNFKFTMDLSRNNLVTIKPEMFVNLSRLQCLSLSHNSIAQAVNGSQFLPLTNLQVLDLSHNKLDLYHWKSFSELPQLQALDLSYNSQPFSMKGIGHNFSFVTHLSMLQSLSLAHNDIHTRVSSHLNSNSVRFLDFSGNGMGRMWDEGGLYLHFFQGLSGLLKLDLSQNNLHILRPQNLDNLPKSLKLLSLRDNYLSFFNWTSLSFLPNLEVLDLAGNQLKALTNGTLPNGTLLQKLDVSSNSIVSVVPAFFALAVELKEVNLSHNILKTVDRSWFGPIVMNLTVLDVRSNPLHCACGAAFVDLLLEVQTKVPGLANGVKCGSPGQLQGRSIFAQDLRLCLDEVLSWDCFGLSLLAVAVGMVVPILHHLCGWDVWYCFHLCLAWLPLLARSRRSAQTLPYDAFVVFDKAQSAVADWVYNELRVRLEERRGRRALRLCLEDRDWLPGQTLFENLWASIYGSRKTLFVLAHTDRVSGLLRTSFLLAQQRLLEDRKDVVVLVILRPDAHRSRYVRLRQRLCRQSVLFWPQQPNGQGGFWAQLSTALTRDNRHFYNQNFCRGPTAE
# Procedure, shortened: (§1)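 Bone marrow macrophages (4 × 10^6/well) had their medium changed after 24 h, were pretreated with compounds at 5 μg/mL for 18 h, then stimulated for 1 h with 100 ng/mL LPS, 10 ng/mL BLP or 1 μM CpG. Activated NFκB p65 in nuclear extracts was measured by TransAM ELISA in duplicate.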
# [2] = target: T2, Toll-like receptor 4 (Mus musculus) (UniProt Q9QUK6); assay: Inhibition of TLR4 in BALB/c mouse BMDM assessed as downregulation of LPS-stimulated IL-12p40 level at 5 ug/ml preincubated for 18 hrs followed by LPS challenge measured after 24 hrs by ELISA relative to control
# T2 sequence (whole entry): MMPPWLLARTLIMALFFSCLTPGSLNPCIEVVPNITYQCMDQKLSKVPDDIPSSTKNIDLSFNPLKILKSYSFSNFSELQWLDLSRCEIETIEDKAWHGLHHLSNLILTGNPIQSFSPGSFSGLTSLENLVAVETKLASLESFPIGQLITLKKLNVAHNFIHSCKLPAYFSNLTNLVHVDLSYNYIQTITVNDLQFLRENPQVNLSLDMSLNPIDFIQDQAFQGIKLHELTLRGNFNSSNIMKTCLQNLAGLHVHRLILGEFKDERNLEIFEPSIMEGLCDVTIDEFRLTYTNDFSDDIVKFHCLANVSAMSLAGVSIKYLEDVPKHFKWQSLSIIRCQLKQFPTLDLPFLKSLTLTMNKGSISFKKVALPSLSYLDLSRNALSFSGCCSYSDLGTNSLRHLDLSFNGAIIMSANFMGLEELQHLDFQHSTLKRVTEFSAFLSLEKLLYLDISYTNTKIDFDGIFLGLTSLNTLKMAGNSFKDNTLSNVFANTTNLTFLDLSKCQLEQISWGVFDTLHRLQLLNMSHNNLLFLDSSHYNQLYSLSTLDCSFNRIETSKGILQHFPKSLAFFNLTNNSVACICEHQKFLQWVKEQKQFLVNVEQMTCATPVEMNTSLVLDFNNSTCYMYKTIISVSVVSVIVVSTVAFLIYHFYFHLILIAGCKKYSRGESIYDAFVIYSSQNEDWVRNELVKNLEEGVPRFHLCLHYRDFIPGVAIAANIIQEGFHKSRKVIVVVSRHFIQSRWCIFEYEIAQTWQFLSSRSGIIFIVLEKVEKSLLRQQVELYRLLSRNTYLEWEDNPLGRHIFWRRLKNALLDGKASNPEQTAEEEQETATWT
# Procedure, shortened: (§2)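 BALB/c male bone marrow macrophages were differentiated 7 days with L929 supernatant (≥99% CD11b+/F4/80+). Cells were plated at 2 × 10^5/well in triplicate, rested overnight, and given compounds at 5 μg/mL for 18 h. They were then stimulated with 100 ng/mL S. minnesota LPS, 10 ng/mL Pam3CSK4 (BLP) or 0.01 μM CpG for 24 h. Supernatant IL-12p40 and IL-6 were measured by ELISA (sensitivity 16 pg/mL).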
# TLR2/TLR6 (Mus musculus) [3] = target: T3, TLR2/TLR6 (Mus musculus) (UniProt Q9QUN7+Q9EPW9); assay: Inhibition of TLR2/6 in BALB/c mouse BMDM assessed as downregulation of BLP-stimulated IL-6 level at 5 ug/ml preincubated for 18 hrs followed by BLP challenge measured after 24 hrs by ELISA relative to control; format: protein-complex assay; procedure, shortened: as §2
# [4] = target: T1, Toll-like receptor 9 (Mus musculus); assay: Inhibition of TLR9 in BALB/c mouse BMDM assessed as downregulation of CpG-stimulated IL-6 level at 5 ug/ml preincubated for 18 hrs followed by CpG challenge measured after 24 hrs by ELISA relative to control; procedure, shortened: as §2
# [5] = target: T1, Toll-like receptor 9 (Mus musculus); assay: Inhibition of TLR9 in BALB/c mouse BMDM assessed as downregulation of CpG-stimulated IL-12p40 level at 5 ug/ml preincubated for 18 hrs followed by CpG challenge measured after 24 hrs by ELISA relative to control; procedure, shortened: as §2
# [6] = target: T2, Toll-like receptor 4 (Mus musculus); assay: Inhibition of TLR4 in BALB/c mouse BMDM assessed as downregulation of LPS-stimulated IL-6 level at 5 ug/ml preincubated for 18 hrs followed by LPS challenge measured after 24 hrs by ELISA relative to control; procedure, shortened: as §2
# TLR2/TLR6 (Mus musculus) [7] = target: T3, TLR2/TLR6 (Mus musculus); assay: Inhibition of TLR2/6-mediated NFkappaB p65 activation in BLP-stimulated BALB/c mouse BMDM at 5 ug/ml preincubated for 18 hrs followed by BLP challenge measured after 1 hr by TransAM ELISA; format: protein-complex assay; procedure, shortened: as §1
# [8] = target: T2, Toll-like receptor 4 (Mus musculus); assay: Inhibition of TLR4-mediated NFkappaB p65 activation in LPS-stimulated BALB/c mouse BMDM at 5 ug/ml preincubated for 18 hrs followed by LPS challenge measured after 1 hr by TransAM ELISA; procedure, shortened: as §1
# TLR2/TLR6 (Mus musculus) [9] = target: T3, TLR2/TLR6 (Mus musculus); assay: Inhibition of TLR2/6 in BALB/c mouse BMDM assessed as downregulation of BLP-stimulated IL-12p40 level at 5 ug/ml preincubated for 18 hrs followed by BLP challenge measured after 24 hrs by ELISA relative to control; format: protein-complex assay; procedure, shortened: as §2
SMILES,inhibition [1],inhibition [2],inhibition (TLR2/TLR6 (Mus musculus) [3]),inhibition [4],inhibition [5],inhibition [6],inhibition (TLR2/TLR6 (Mus musculus) [7]),inhibition [8],inhibition (TLR2/TLR6 (Mus musculus) [9])
CN(C)CCS(=O)(=O)NCc1ccc([N+](=O)[O-])cc1,inactive,inactive,Active,Active,Active,Active,inactive,inactive,Active
CC[C@@H](C)NCCS(=O)(=O)Cc1ccc(Br)cc1,,inactive,inactive,inactive,inactive,inactive,,,inactive
C[N+](C)(C)CCCS(=O)(=O)Cc1ccc(Br)cc1,,inactive,Active,inactive,inactive,Active,,,inactive
CN(C)CCS(=O)(=O)Nc1ccccc1,,Active,inactive,inactive,inactive,inactive,,,inactive
CN(C)CCS(=O)(=O)Cc1cccc(F)c1,,inactive,inactive,inactive,inactive,inactive,,,inactive
CN(C)CCS(=O)(=O)NCc1ccc(F)cc1,,inactive,inactive,inactive,Active,inactive,,,inactive

# Now from value to compound:
inhibition [1],inhibition [2],inhibition (TLR2/TLR6 (Mus musculus) [3]),inhibition [4],inhibition [5],inhibition [6],inhibition (TLR2/TLR6 (Mus musculus) [7]),inhibition [8],inhibition (TLR2/TLR6 (Mus musculus) [9]),SMILES
,inactive,inactive,inactive,inactive,inactive,,,inactive,O=[N+]([O-])c1ccc(CNS(=O)(=O)CCN2CCCC2)cc1
,inactive,Active,inactive,inactive,inactive,,,inactive,O=S(=O)(Cc1ccc2ccccc2c1)NCCN1CCCC1
,inactive,inactive,Active,Active,Active,,,Active,O=S(=O)(Cc1ccc2ccccc2c1)NCCN1CCOCC1
,inactive,Active,inactive,inactive,inactive,,,Active,CC[C@@H](C)NCCS(=O)(=O)Cc1cccc(F)c1
,inactive,inactive,inactive,inactive,inactive,,,inactive,CN(C)CCS(=O)(=O)NCc1ccccc1
,inactive,inactive,inactive,inactive,inactive,,,inactive,O=[N+]([O-])c1ccc(CS(=O)(=O)NCCN2CCOCC2)cc1
,inactive,inactive,inactive,inactive,inactive,,,inactive,CN(C)CCNS(=O)(=O)Cc1ccc(F)cc1
